Here are results for 24 compounds from ChEMBL document CHEMBL1782051, “Synthesis and biological evaluation of novel gamma-carboline analogues of Dimebon as potent 5-HT6 receptor antagonists” (Bioorg Med Chem Lett, 2009).

In assay [1] the target is T1, Histamine H1 receptor (Homo sapiens, UniProt P35367). In words: Antagonist activity at human histamine H1 receptor in SK-N-SH cells assessed as inhibition of histamine-induced calcium level increase during phase-1 compound incubated before histamine addition by Fura-2 based fluorometric assay. The class given is functional, cell-based. Summed up: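 H1 receptor Ca-dependent signalling was measured in SK-N-SH cells as blockade of histamine-induced calcium flow in phase-I. IC50 values were reported.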
T1 sequence (P35367 whole entry): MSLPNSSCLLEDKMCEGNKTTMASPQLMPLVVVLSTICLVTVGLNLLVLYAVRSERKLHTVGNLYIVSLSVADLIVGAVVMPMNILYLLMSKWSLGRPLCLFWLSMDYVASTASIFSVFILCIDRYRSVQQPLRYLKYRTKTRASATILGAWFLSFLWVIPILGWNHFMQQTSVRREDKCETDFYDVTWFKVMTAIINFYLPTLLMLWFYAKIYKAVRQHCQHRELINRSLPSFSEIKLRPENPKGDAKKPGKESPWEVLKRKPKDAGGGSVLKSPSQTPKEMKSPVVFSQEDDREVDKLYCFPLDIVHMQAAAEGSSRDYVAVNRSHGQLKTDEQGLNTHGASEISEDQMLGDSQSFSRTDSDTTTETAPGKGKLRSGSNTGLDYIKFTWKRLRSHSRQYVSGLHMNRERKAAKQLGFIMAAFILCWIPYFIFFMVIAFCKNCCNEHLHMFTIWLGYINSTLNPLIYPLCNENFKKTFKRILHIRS

Assay [2] has as its target 5-hydroxytryptamine receptor 6 (Homo sapiens, UniProt P50406). In words: Antagonist activity at human recombinant 5-HT6 receptor expressed in HEK293 cells assessed as inhibition of serotonin-induced intracellular cAMP accumulation by LANCE technique. Type of assay: functional, cell-based. Summed up: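 Cells continuously express recombinant human 5-HT6 receptors. Serotonin stimulation raises intracellular cyclic AMP, which was monitored continuously by LANCE technology. Read-out was inhibition of the serotonin-dependent cAMP response.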
In general terms: Changes in cAMP serve as a functional read-out for many G protein-coupled receptors.

In assay [3] the target is T1, Histamine H1 receptor. Nature of the assay: Antagonist activity at human histamine H1 receptor in SK-N-SH cells assessed as inhibition of histamine-induced calcium flow during phase-II compound dosed after histamine addition by Fura-2 based fluorometric assay. The class given is functional.
The target in assay [4] is Glutamate NMDA receptor (Rattus norvegicus) (UniProt P35439+Q00959+Q00960+Q00961+Q62645+Q8VHN2+Q9R1M7). In words: Inhibition of NMDA receptor in rat brain cortical neurons assessed as blocking of NMDA-induced currents. The class given is tissue-based.
Assay [5] in a line: Inhibition of L-type calcium channel.
Another assay has as its target Cholinesterase (Homo sapiens, UniProt P06276). In words: Inhibition of BuChE.
Assay [6] in a line: Neuroprotective activity in cerebellum cell culture assessed as protection against beta-amyloid fragment Abeta (25-35)-induced neurotoxicity. The class given is functional, tissue-based.
The target in another assay is Acetylcholinesterase (Homo sapiens, UniProt P22303). Nature of the assay: Inhibition of AChE.
Sequence of Acetylcholinesterase (P22303 whole entry): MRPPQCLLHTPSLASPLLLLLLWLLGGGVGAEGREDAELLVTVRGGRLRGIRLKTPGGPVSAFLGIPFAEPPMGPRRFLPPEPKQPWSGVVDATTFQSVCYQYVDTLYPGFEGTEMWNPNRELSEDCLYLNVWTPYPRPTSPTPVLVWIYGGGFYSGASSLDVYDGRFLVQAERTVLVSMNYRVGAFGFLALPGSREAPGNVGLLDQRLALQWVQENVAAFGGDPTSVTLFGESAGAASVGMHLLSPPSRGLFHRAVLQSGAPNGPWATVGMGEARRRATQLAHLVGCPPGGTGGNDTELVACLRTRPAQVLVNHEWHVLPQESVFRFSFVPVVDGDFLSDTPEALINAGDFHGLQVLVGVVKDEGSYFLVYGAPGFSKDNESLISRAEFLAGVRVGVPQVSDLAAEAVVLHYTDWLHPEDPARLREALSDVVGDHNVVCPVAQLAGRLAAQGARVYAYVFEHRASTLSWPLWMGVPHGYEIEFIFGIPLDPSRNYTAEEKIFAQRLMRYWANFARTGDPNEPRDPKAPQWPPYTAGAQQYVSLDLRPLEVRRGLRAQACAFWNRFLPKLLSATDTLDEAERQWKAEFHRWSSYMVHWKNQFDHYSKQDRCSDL

A value given as a limit tells only on which side of the number the result lay.

Sequence of 5-hydroxytryptamine receptor 6 (P50406 whole entry): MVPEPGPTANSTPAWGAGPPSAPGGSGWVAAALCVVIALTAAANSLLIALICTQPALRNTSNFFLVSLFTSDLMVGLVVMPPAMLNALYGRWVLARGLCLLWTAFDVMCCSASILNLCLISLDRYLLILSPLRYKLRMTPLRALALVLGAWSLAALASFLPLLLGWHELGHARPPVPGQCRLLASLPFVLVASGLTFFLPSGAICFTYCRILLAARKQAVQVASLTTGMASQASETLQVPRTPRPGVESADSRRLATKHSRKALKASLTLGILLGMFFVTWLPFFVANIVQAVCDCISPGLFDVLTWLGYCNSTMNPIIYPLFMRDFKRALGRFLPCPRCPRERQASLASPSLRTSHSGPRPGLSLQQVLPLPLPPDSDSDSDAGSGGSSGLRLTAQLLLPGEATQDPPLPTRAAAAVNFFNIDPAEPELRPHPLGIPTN
Sequence of Cholinesterase (P06276 whole entry, the tested form may be a part): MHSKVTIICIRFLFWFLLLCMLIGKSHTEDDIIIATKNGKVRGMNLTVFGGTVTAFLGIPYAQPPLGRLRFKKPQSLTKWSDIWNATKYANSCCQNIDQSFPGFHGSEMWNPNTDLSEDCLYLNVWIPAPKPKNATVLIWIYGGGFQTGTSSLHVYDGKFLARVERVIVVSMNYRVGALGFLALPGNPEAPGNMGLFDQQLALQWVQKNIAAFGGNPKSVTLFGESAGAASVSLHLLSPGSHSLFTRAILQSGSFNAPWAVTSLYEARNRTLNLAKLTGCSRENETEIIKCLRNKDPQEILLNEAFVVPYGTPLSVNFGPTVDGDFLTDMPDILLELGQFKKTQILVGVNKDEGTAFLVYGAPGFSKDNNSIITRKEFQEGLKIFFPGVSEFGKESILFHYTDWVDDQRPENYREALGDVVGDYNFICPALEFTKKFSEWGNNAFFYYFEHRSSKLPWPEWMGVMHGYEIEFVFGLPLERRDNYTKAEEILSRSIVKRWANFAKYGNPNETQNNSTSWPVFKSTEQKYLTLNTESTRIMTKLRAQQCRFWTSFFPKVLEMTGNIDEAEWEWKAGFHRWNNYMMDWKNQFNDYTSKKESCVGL

Regarding `Cc1ccc2c(c1)c1c(n2CCc2cnccn2)CCN(C)C1`, the IC50 (in general, the concentration at which inhibition is half-maximal) at Histamine H1 receptor [1] was 0.32 µM; in assay [2] (read-out: IC50) it was 2.06 µM; on Histamine H1 receptor [3] it was 7.94 µM.

For `Cc1ccc2c(c1)c1c(n2CCc2cccnc2)CCN(C)C1`, the values for the IC50 (on Histamine H1 receptor [1]; in assay [2] (read-out: IC50); at Histamine H1 receptor [3]) were 0.5 µM, 0.44 µM and 3.16 µM, respectively.

Take `Cc1ccc2c(c1)c1c(n2CCc2ccccn2)CCN(C)C1`: the figures for the half-inhibitory concentration (IC50) (at Histamine H1 receptor [1]; in assay [2] (read-out: IC50); on Histamine H1 receptor [3]) were 0.5 µM, 0.86 µM and 10 µM, respectively.

As for `COc1ccc2c(c1)c1c(n2CCc2ccccn2)CCN(C)C1`, the IC50 on Histamine H1 receptor [1] amounted to 4.67 µM; in assay [2] (read-out: IC50) it was 8.36 µM.

In the case of `CN1CCc2c(c3cc(C(F)(F)F)ccc3n2CCc2ccccn2)C1`, the values for the IC50 (at Histamine H1 receptor [1]; in assay [2] (read-out: IC50); on Histamine H1 receptor [3]) were 0.56 µM, 1.59 µM and 1.59 µM, respectively.

On to `Cc1ccc2c(c1)c1c(n2CCc2ccc(C)nc2)CCN(C)C1` [LATREPIRDINE], for which the half-maximal inhibitory concentration (IC50) turned out to be 0.16 µM on Histamine H1 receptor [1]; 0.89 µM in assay [2] (read-out: IC50); 57 µM in assay [5]; 1.58 µM on Histamine H1 receptor [3]; 7.9 µM against Cholinesterase; 45 µM on Acetylcholinesterase. Further, the ED50 in assay [4] is 42 µM. The EC50 (in general, the concentration at which the effect is half-maximal) in assay [6] turned out to be 25 µM.

With `CN1CCc2c(c3ccccc3n2CCc2ccncc2)C1`, the results for the IC50 (on Histamine H1 receptor [1]; in assay [2] (read-out: IC50); at Histamine H1 receptor [3]) were 0.12 µM, 8.91 µM and 0.5 µM, respectively.

Consider `CN1CCc2c(c3cc(-c4cccnc4)ccc3n2CCc2ccccn2)C1`, for which the concentration for half-maximal inhibition (IC50) was determined as 7.16 µM at Histamine H1 receptor [1] and 43.2 µM in assay [2] (read-out: IC50).

As to `CN1CCc2c(c3cc(F)ccc3n2CCc2cccnc2)C1`, the half-maximal inhibitory concentration (IC50) on Histamine H1 receptor [1] is 0.65 µM; in assay [2] (read-out: IC50), over 10 µM; at Histamine H1 receptor [3], 0.93 µM.

Consider `CN1CCc2c(c3cc(C(=O)O)ccc3n2CCc2ccncc2)C1`, for which the half-maximal inhibitory concentration (IC50) (on Histamine H1 receptor [1]; in assay [2] (read-out: IC50)) was over 10 µM each time.

In the case of `CN1CCc2c(c3cc(C(F)(F)F)ccc3n2CCc2cccnc2)C1`, the IC50 on Histamine H1 receptor [1] is over 10 µM; in assay [2] (read-out: IC50), 5.8 µM.

For the compound `CN1CCc2c(c3ccccc3n2CCc2cccnc2)C1`, the IC50 on Histamine H1 receptor [1] stood at 0.1 µM; in assay [2] (read-out: IC50), 5.99 µM; on Histamine H1 receptor [3], 0.41 µM.

With `CN1CCc2c(c3cc(C#N)ccc3n2CCc2ccccn2)C1`, the half-inhibitory concentration (IC50) was found to be 1.29 µM at Histamine H1 receptor [1] and 7.47 µM in assay [2] (read-out: IC50).

Regarding `CN1CCc2c(c3cc(F)ccc3n2CCc2ccccn2)C1`, the IC50 at Histamine H1 receptor [1] is 0.94 µM; in assay [2] (read-out: IC50), 2.98 µM; at Histamine H1 receptor [3] it was 0.61 µM.

With `COc1ccc2c(c1)c1c(n2CCc2ccncc2)CCN(C)C1`, the IC50 on Histamine H1 receptor [1] turned out to be 0.39 µM; in assay [2] (read-out: IC50), 4.34 µM.

As to `Cc1ccc2c(c1)c1c(n2CCc2cccnc2)CCN(C2CCN(C)CC2)C1`, the IC50 is 2.79 µM at Histamine H1 receptor [1] and “Not Active” in assay [2] (hek293).

With `Cc1ccc2c(c1)c1c(n2CCc2ccccn2)CCN(C2CCN(C)CC2)C1`, the figures for the half-inhibitory concentration (IC50) (at Histamine H1 receptor [1]; in assay [2] (hek293)) were over 10 µM and “Not Active”, respectively.

On to `Cc1ccc2c(c1)c1c(n2CCc2ccncc2)CCN(C)C1`, for which the half-inhibitory concentration (IC50) on Histamine H1 receptor [1] was found to be 0.16 µM; in assay [2] (read-out: IC50) it was 0.37 µM; on Histamine H1 receptor [3], 3.98 µM.

Take `CN1CCc2c(c3cc(C(F)(F)F)ccc3n2CCc2ccncc2)C1`: the IC50 at Histamine H1 receptor [1] was determined as 0.22 µM; in assay [2] (read-out: IC50) it was 6.4 µM.

With `CN1CCc2c(c3ccccc3n2CCc2ccccn2)C1`, the half-inhibitory concentration (IC50) at Histamine H1 receptor [1] came out at 1.82 µM; in assay [2] (read-out: IC50), 15.8 µM; on Histamine H1 receptor [3], 0.93 µM.

Turning to `CN1CCc2c(c3cc(F)ccc3n2CCc2ccncc2)C1`, the figures for the IC50 (at Histamine H1 receptor [1]; in assay [2] (read-out: IC50); on Histamine H1 receptor [3]) were 0.12 µM, 3.24 µM and 0.47 µM, respectively.

Regarding `Cc1ccc(CCn2c3c(c4cc(F)ccc42)CN(C)CC3)cn1`, the IC50 on Histamine H1 receptor [1] is 0.11 µM; in assay [2] (read-out: IC50), 10.7 µM; on Histamine H1 receptor [3] it was 0.73 µM.

Turning to `CN1CCc2c(c3cc(Br)ccc3n2CCc2ccccn2)C1`, the IC50 on Histamine H1 receptor [1] was 0.12 µM; in assay [2] (read-out: IC50), 1.04 µM.

With `Cc1ccc2c(c1)c1c(n2CCc2ccncc2)CCN(C2CCN(C)CC2)C1`, the figures for the IC50 (at Histamine H1 receptor [1]; in assay [2] (hek293)) were 7.57 µM and “Not Active”, respectively.
